Activity calls are given as the source filed them. The calls are words filed in the database; no cut-off is given here.
What was measured:
MDA-MB-231 = test: Antiproliferative activity against human MDA-MB-231 cells after 48 hrs by MTT assay; type: functional, cell-based; settings: MDA-MB-231, 48 h
B16-F10 [1] = test: Antiproliferative activity against mouse B16F10 cells after 48 hrs by MTT assay; type: functional, cell-based; settings: B16-F10, 48 h
B16-F10 [2] = test: Inhibition of colony formation in mouse B16F10 cells at 0.125 to 0.25 uM after 7 days by crystal violet staining based assay; type: functional, cell-based
How it was run: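 Clonogenic long-term growth assay: A375 or B16F10 cells grown under continuous compound exposure for 7 days, then colonies quantified; mean ± sd, n = 3, two-way ANOVA.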

A-375 [3] = test: Induction of apoptosis in human A375 cells assessed as live cells at 1 uM after 48 hrs by Annexin V-FITC/propidium iodide staining based flow cytometry (reference value: 93.6%); type: functional
A-375 [4] = test: Induction of apoptosis in human A375 cells assessed as late apoptotic cells at 1 uM after 48 hrs by Annexin V-FITC/propidium iodide staining based flow cytometry (reference value: 2.7%); type: functional
B16-F10 [5] = test: Induction of apoptosis in mouse B16F10 cells assessed as late apoptotic cells at 1 uM after 48 hrs by Annexin V-FITC/propidium iodide staining based flow cytometry (reference value: 0.303%); type: functional
B16-F10 [6] = test: Induction of apoptosis in mouse B16F10 cells assessed as necrotic cells at 2 uM after 48 hrs by Annexin V-FITC/propidium iodide staining based flow cytometry (reference value: 1.86%); type: functional
A-375 [7] = test: Induction of apoptosis in human A375 cells after 48 hrs by Annexin V-FITC/propidium iodide staining based flow cytometry; type: functional, cell-based
A-375 [8] = test: Induction of apoptosis in human A375 cells assessed as upregulation of cleaved PARP expression at 0.5 to 4 uM after 48 hrs by Western blot analysis; type: functional, cell-based
How it was run: (§1)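 Cells treated with compound at different concentrations (0.5-4 μM) for 48 h. Lysates probed by Western blot for cleaved PARP, active caspase-3, Bax and p53.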

A-375 [9] = test: Induction of apoptosis in human A375 cells assessed as upregulation of activated caspase-3 protein expression at 0.5 to 4 uM after 48 hrs by Western blot analysis; type: functional, cell-based; how it was run: as §1
B16-F10 [10] = test: Induction of apoptosis in mouse B16F10 cells assessed as upregulation of cleaved PARP expression at 0.5 to 4 uM after 48 hrs by Western blot analysis; type: functional, cell-based; how it was run: as §1
A-375 [11] = test: Antimigratory activity against human A375 cells at 0.25 uM after 24 to 48 hrs by wound healing assay; type: functional, cell-based
How it was run: (§2)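 Wound-healing scratch assay on cells treated with or without compound (0.25 μM). Images recorded at 0, 24 and 48 h, and migration distance quantified. Mean ± sd, n = 3, two-way ANOVA.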

B16-F10 [12] = test: Antimigratory activity against mouse B16F10 cells at 0.25 uM after 24 to 48 hrs by wound healing assay; type: functional, cell-based; how it was run: as §2
B16-F10 [13] = test: Anti-invasive activity against mouse B16F10 cells at 0.25 uM after 24 hrs by matrigel invasion assay; type: functional, cell-based
How it was run: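 Cells seeded in the upper chamber of a transwell with a Matrigel-precoated filter, incubated with compound (0.25 μM) for 24 h. Invaded cells imaged and counted against an untreated control. Mean ± sd, n = 3, two-way ANOVA.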

A-375 [14] = test: Inhibition of tumor sphere formation ability of human A375 cells at 0.25 to 0.5 uM pretreated for 48 hrs followed by cell culture for 7 days; type: functional, cell-based
How it was run: (§3)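 A375 or B16F10 cells pretreated with or without compound for 48 h, collected and replated on ultra-low attachment surfaces; after 7 days of culture, sphere number and size scored; mean ± sd, n = 3, two-way ANOVA.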

B16-F10 [15] = test: Inhibition of tumor sphere formation ability of mouse B16F10 cells at 0.25 to 0.5 uM pretreated for 48 hrs followed by cell culture for 7 days; type: functional, cell-based; how it was run: as §3
B16-F10 [16] = test: Inhibition of ALDH+ subpopulation of mouse B16F10 cells assessed as ALDH+ cells at 0.25 after 48 hrs by flow cytometry (reference value: 26.7%); type: functional; parameters: scale not given: the % may be the effect or the level left
A-375 [17] = test: Inhibition of CD133+ sub-population of human A375 cells assessed as CD133+ cells at 0.5 after 48 hrs by flow cytometry (reference value: 4.54%); type: functional; parameters: scale not given: the % may be the effect or the level left
A-375 [18] = test: Downregulation of beta-catenin protein expression in human A375 cells after 48 hrs by Western blot analysis; type: functional, cell-based
How it was run: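 Cells treated with compound at different concentrations for 48 h. Western blot for STAT3, p-STAT3, β-catenin and c-Myc.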

B16-F10 [19] = test: Antitumor activity against mouse B16F10 cells implanted in C57BL/6J mouse assessed as tumor growth inhibition at 15 mg/kg/day, ip measured after 24 days; type: functional, organism-based
How it was run: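 C57BL/6J mice injected subcutaneously with B16F10 cells and treated with vehicle or compound. Tumor volume and body weight followed, and tumors dissected and weighed on day 24. Mean ± sd, n = 5, two-way ANOVA.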

Mus musculus = test: Toxicity in C57BL/6J mouse implanted with mouse B16F10 cells assessed as change in body weight at 15 mg/kg/day, ip measured daily for 24 days; type: organism-based; settings: in vivo, 576 h
How it was run: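 C57BL/6J mice carrying subcutaneous B16F10 cell grafts; vehicle and treated groups (n = 5) followed for body weight, with tumours dissected and weighed on day 24; mean ± sd, two-way ANOVA.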

A-375 [20] = test: Induction of apoptosis in human A375 cells assessed as upregulation of Bax expression after 48 hrs by Western blot analysis
B16-F10 [21] = test: Induction of apoptosis in mouse B16F10 cells assessed as upregulation of Bax expression after 48 hrs by Western blot analysis

In the case of CC[C@H](C)[C@H](NC(=O)OCc1ccccc1)C(=O)N[C@@H](CC(C)C)C(=O)N[C@@H](CC(C)C)C(=O)N[C@@H](C)/C=C/C(=O)N1C(=O)C=C(OC)[C@@H]1C(C)C, the IC50 (MDA-MB-231) is reported as 922 nM, the IC50 (B16-F10 [1]) is reported as 522 nM and the inhibition (B16-F10 [2]) is reported as “Active”. The Activity (A-375 [3]) was 97.9%, the Activity (A-375 [4]) was 4.48% and the Activity (B16-F10 [5]) was 4.05%. For the same molecule, the Activity (B16-F10 [6]) was 3.92%, the Activity (A-375 [7]) was “Dose-dependent effect” and the Activity (A-375 [8]) was “Active”. The Activity (A-375 [9]) was “Active”, the Activity (B16-F10 [10]) was “Active” and the Activity (A-375 [11]) was “Active”. The Activity (B16-F10 [12]) was “Active”, the Activity (B16-F10 [13]) was “Active” and the inhibition (A-375 [14]) was “Active”. For the same molecule, the inhibition (B16-F10 [15]) was “Active”, the Activity (B16-F10 [16]) was 17.6% and the Activity (A-375 [17]) was 0.867%. The Activity (A-375 [18]) was “Dose-dependent effect”, the TGI (B16-F10 [19]) was “Active” and the Activity (Mus musculus) was “Non-Toxic”. For the same molecule, the Bax upregulation (A-375 [20]) was “Dose-dependent effect” and the Bax upregulation (B16-F10 [21]) was “Dose-dependent effect”.
